Test [1] addresses Ribosomal protein S6 kinase alpha-1 (Homo sapiens) (UniProt Q15418). As to the kind of experiment: Inhibition of RSK1 at 30 uM by microfluidic mobility shift assay. The essentials: (§1)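 Single-concentration screen, singlicate, 30 uM final (diluted from 1 mM DMSO solutions), fluorescently tagged peptide substrate appropriate to each kinase, ATP at apparent Km for each protein. Phosphorylated and unphosphorylated peptides separated electrophoretically; conversion is the phosphorylated peak area over the sum of both peaks. No-inhibitor and no-ATP controls; H89 reference on each plate.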

Test [2] has as its target RAC-beta serine/threonine-protein kinase (Homo sapiens) (UniProt P31751). As to the kind of experiment: Inhibition of AKT2 at 30 uM by microfluidic mobility shift assay. The essentials: as §1
Test [3] addresses T1, Serine/threonine-protein kinase Chk1 (Homo sapiens) (UniProt O14757).
T1 sequence (whole entry): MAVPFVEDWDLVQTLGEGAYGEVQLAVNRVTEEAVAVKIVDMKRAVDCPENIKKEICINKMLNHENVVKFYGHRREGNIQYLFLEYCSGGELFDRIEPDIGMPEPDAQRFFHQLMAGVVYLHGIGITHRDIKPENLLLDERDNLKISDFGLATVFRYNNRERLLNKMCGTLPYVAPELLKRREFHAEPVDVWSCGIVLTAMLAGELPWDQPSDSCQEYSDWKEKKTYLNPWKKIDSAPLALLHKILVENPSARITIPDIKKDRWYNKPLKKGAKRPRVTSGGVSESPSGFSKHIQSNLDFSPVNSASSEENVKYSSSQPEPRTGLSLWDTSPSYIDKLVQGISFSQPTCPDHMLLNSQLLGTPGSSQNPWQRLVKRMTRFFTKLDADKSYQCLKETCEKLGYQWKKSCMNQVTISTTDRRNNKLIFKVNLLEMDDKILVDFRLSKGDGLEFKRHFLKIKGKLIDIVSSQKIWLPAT
As to the kind of experiment: Inhibition of CHK1 at 30 uM by microfluidic mobility shift assay. The essentials: as §1

Test [4] deals with T2, Serine/threonine-protein kinase D2 (Homo sapiens) (UniProt Q9BZL6).
T2 sequence (whole entry): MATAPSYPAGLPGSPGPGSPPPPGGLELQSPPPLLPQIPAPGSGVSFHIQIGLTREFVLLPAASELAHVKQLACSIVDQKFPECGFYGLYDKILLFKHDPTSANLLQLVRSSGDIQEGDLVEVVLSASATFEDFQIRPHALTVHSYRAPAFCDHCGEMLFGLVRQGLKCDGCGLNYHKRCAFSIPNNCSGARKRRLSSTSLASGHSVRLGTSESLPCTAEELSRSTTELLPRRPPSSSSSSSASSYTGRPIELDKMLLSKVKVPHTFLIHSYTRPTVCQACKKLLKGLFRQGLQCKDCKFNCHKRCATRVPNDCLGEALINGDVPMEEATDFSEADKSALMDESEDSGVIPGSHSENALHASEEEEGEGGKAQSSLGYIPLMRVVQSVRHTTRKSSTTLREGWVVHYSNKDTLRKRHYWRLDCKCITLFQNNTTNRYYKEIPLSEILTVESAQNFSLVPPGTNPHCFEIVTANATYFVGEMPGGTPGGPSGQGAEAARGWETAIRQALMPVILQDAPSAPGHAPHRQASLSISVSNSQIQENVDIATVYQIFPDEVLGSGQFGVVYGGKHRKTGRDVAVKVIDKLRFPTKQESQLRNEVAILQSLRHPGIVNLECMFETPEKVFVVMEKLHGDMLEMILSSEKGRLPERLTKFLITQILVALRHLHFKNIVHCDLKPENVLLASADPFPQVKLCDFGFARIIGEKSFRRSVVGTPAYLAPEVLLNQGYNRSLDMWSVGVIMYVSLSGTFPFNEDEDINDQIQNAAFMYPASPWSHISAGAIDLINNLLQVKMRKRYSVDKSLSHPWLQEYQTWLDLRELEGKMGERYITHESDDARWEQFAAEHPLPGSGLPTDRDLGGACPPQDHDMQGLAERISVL
As to the kind of experiment: Inhibition of PKD2 at 30 uM by microfluidic mobility shift assay. The procedure, abridged: as §1

Test [5] concerns the target Insulin receptor (Homo sapiens) (UniProt P06213). Nature of the test: Inhibition of INSR at 30 uM by microfluidic mobility shift assay. The essentials:
as §1

The target in test [6] is Tyrosine-protein kinase ABL1 (Homo sapiens, UniProt P00519). As to the kind of experiment: Inhibition of ABL at 30 uM by microfluidic mobility shift assay. The essentials: as §1
For test [7], the target named is Mitogen-activated protein kinase 3 (Homo sapiens) (UniProt P27361). Nature of the test: Inhibition of ERK1 at 30 uM by microfluidic mobility shift assay. The essentials:
as §1

Test [8] addresses Mitogen-activated protein kinase 1 (Homo sapiens) (UniProt P28482). Nature of the test: Inhibition of ERK2 at 30 uM by microfluidic mobility shift assay. The essentials:
as §1

The target in test [9] is T3, Aurora kinase A (Homo sapiens) (UniProt O14965).
T3 sequence (whole entry): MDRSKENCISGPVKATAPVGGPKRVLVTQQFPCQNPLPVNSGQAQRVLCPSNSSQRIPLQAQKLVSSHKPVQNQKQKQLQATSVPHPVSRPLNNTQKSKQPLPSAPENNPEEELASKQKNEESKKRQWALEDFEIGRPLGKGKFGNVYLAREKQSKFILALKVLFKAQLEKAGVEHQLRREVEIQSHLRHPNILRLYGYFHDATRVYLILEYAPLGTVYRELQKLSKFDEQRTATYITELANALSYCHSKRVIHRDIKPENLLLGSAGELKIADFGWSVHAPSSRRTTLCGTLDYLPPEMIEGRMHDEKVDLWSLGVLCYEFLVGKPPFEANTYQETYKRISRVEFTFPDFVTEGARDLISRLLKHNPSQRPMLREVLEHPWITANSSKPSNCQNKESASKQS
As to the kind of experiment: Inhibition of AurA at 30 uM by microfluidic mobility shift assay. The essentials:
as §1

The target of test [10] is T4, MAP kinase-activated protein kinase 5 (Homo sapiens) (UniProt Q8IW41).
T4 sequence (whole entry): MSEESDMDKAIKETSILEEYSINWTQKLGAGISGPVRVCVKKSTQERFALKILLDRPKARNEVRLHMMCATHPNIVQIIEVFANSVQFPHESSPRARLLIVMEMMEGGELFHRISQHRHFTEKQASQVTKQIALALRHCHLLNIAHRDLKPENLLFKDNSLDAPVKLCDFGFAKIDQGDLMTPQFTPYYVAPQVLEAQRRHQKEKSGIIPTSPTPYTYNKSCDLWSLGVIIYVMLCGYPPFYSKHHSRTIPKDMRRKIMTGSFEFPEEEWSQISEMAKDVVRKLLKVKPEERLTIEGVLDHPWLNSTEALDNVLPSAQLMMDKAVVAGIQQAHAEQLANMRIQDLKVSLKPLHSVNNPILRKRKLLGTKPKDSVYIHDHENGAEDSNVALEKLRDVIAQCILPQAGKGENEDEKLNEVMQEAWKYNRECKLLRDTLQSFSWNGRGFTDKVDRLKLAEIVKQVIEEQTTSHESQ
Nature of the test: Inhibition of PRAK1 at 30 uM by microfluidic mobility shift assay. The essentials:
as §1

Test [11] can be described thus: Inhibition of PKA at 30 uM by microfluidic mobility shift assay. The essentials:
as §1

For test [12], the target named is Tyrosine-protein kinase Fyn (Homo sapiens, UniProt P06241). As to the kind of experiment: Inhibition of FYN at 30 uM by microfluidic mobility shift assay. The procedure, abridged: as §1
Chain of Tyrosine-protein kinase Fyn (P06241 2-537 limits assumed): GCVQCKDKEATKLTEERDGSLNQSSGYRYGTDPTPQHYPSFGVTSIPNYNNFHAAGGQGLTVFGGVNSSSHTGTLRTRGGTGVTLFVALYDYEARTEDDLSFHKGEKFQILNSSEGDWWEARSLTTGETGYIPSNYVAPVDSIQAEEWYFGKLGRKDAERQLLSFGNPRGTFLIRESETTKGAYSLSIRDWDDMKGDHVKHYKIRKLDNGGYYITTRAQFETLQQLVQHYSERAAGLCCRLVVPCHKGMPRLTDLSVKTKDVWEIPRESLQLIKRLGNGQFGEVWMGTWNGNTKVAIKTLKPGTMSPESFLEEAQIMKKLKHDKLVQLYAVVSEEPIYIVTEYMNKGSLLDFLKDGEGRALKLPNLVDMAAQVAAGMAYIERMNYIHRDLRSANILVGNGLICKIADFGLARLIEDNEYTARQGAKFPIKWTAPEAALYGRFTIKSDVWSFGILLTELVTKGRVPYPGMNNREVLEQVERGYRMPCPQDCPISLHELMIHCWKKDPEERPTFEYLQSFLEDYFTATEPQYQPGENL
The target of test [13] is MAP kinase-activated protein kinase 2 (Homo sapiens, UniProt P49137). Nature of the test: Inhibition of MAPKAPK2 at 30 uM by microfluidic mobility shift assay. The essentials:
as §1

In test [14] the target is Proto-oncogene tyrosine-protein kinase Src (Homo sapiens, UniProt P12931). Nature of the test: Inhibition of SRC at 30 uM by microfluidic mobility shift assay. The procedure, abridged:
as §1

The target of test [15] is Mitogen-activated protein kinase 14 (Homo sapiens, UniProt Q16539). As to the kind of experiment: Inhibition of p38alpha at 30 uM by microfluidic mobility shift assay. The procedure, abridged: as §1
Chain of Mitogen-activated protein kinase 14 (Q16539 whole entry): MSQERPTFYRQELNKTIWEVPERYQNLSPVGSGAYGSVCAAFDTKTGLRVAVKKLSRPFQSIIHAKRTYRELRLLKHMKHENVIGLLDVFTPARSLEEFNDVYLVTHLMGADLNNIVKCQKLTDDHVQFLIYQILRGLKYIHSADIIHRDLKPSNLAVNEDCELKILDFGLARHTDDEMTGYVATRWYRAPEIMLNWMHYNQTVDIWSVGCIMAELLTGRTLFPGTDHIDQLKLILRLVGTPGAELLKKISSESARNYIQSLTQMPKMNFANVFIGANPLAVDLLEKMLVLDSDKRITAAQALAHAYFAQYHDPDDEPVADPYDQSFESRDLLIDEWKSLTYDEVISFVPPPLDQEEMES
The target in test [16] is Ribosomal protein S6 kinase alpha-5 (Homo sapiens) (UniProt O75582). Nature of the test: Inhibition of MSK1 at 30 uM by microfluidic mobility shift assay. The essentials: as §1
Chain of Ribosomal protein S6 kinase alpha-5 (Homo sapiens) (O75582 whole entry, looked up): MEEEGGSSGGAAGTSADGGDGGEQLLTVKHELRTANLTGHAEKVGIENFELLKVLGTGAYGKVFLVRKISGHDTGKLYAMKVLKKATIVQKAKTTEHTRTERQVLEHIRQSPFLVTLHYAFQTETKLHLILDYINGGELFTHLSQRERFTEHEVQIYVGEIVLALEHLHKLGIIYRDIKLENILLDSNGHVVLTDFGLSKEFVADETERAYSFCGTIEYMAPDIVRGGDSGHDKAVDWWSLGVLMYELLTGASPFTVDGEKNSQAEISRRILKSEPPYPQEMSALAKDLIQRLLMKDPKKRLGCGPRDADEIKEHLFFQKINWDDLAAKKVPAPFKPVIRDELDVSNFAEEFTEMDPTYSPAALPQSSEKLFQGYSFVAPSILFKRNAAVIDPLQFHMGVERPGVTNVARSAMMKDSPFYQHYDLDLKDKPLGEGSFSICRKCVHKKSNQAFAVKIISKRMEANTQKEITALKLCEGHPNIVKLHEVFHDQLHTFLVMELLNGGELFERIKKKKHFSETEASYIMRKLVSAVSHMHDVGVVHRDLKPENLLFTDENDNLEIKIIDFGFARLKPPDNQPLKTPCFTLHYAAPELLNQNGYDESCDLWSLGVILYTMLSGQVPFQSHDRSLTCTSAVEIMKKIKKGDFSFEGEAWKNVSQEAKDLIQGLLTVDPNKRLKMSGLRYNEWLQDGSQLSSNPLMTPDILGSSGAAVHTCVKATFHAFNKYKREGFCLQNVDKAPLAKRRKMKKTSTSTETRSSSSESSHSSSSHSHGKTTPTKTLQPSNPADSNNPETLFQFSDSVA
The target in test [17] is Tyrosine-protein kinase Lck (Homo sapiens, UniProt P06239). Nature of the test: Inhibition of LCK at 30 uM by microfluidic mobility shift assay. The procedure, abridged:
as §1

Test [18] has as its target RAC-alpha serine/threonine-protein kinase (Homo sapiens) (UniProt P31749). As to the kind of experiment: Inhibition of AKT1 at 30 uM by microfluidic mobility shift assay. The procedure, abridged: as §1
Test [19] deals with Tyrosine-protein kinase Lyn (Homo sapiens, UniProt P07948). As to the kind of experiment: Inhibition of LYN at 30 uM by microfluidic mobility shift assay. The essentials:
as §1

For test [20], the target named is Glycogen synthase kinase-3 beta (Homo sapiens) (UniProt P49841). Nature of the test: Inhibition of GSK3B at 30 uM by microfluidic mobility shift assay. The essentials: as §1
Chain of Glycogen synthase kinase-3 beta (Homo sapiens) (P49841 whole entry, looked up): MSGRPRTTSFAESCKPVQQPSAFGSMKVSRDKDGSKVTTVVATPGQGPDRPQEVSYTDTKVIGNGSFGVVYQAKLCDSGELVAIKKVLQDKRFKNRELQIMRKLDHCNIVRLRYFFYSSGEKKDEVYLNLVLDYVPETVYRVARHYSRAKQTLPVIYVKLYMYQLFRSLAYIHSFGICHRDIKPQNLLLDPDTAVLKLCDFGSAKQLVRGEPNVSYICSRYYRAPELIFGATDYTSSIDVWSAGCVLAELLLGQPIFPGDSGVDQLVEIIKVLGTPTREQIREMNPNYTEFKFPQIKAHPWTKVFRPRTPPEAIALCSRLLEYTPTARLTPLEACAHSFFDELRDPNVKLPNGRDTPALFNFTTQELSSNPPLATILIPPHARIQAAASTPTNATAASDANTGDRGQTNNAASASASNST
For test [21], the target named is Serine/threonine-protein kinase Chk2 (Homo sapiens, UniProt O96017). Nature of the test: Inhibition of CHK2 at 30 uM by microfluidic mobility shift assay. The essentials:
as §1

Chain of MAP kinase-activated protein kinase 2 (P49137 whole entry, looked up): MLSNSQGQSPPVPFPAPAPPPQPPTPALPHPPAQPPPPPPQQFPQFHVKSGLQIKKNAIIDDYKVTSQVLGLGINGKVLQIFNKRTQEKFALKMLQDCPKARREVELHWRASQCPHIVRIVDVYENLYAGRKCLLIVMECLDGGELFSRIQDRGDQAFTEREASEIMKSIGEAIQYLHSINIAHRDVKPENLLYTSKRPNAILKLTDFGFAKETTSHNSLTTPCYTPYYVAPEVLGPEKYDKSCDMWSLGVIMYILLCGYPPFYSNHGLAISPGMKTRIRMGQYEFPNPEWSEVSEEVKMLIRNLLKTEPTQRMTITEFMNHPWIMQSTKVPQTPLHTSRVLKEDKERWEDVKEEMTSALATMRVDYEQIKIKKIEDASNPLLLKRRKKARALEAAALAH
Chain of Tyrosine-protein kinase Lyn (P07948 2-512 limits assumed): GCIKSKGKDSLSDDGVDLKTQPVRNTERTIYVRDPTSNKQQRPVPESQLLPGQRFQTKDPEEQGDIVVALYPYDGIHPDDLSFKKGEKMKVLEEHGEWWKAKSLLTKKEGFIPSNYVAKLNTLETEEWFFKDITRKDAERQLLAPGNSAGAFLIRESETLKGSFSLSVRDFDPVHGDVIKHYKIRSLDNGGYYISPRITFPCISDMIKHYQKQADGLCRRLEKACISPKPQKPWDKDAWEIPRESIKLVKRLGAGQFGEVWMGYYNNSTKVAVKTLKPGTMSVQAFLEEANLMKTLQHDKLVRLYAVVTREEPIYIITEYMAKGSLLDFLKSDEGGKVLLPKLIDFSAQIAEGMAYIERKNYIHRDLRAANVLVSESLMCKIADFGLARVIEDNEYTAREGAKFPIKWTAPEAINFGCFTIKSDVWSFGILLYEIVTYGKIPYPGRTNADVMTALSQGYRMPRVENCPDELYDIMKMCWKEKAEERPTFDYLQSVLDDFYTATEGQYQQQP
Chain of Ribosomal protein S6 kinase alpha-1 (Homo sapiens) (Q15418 whole entry): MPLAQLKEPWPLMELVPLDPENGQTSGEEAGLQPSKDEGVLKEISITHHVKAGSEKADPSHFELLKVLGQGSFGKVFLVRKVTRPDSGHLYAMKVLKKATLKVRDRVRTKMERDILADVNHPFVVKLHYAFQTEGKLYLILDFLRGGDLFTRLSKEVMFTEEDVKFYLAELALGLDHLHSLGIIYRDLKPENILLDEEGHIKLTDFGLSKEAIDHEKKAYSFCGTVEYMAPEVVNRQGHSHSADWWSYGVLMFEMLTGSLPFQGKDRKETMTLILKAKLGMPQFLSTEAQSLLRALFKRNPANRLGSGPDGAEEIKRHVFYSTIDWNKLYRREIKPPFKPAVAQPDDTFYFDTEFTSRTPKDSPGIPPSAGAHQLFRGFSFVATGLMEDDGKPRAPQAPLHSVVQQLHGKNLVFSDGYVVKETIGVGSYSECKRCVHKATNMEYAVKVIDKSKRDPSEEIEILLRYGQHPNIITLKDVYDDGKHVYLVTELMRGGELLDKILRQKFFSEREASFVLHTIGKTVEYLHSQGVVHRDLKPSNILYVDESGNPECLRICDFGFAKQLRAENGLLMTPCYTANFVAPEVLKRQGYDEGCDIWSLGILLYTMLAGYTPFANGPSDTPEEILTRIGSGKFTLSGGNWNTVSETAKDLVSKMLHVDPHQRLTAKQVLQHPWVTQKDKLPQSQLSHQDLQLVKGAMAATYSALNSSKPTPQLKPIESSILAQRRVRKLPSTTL
Chain of RAC-beta serine/threonine-protein kinase (Homo sapiens) (P31751 whole entry): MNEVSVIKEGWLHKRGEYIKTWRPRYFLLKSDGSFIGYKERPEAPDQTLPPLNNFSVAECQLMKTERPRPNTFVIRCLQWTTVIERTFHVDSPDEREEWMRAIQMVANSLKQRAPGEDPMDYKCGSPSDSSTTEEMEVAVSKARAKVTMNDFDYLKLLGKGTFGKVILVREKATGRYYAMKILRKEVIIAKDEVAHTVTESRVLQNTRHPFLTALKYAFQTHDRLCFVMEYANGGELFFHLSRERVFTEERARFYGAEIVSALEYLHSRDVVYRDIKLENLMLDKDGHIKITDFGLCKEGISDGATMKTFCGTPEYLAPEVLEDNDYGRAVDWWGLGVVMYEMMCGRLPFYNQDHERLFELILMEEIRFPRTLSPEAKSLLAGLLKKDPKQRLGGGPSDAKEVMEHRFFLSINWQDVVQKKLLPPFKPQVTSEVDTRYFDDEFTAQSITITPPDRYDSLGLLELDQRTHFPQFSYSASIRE
Chain of Serine/threonine-protein kinase Chk2 (O96017 whole entry): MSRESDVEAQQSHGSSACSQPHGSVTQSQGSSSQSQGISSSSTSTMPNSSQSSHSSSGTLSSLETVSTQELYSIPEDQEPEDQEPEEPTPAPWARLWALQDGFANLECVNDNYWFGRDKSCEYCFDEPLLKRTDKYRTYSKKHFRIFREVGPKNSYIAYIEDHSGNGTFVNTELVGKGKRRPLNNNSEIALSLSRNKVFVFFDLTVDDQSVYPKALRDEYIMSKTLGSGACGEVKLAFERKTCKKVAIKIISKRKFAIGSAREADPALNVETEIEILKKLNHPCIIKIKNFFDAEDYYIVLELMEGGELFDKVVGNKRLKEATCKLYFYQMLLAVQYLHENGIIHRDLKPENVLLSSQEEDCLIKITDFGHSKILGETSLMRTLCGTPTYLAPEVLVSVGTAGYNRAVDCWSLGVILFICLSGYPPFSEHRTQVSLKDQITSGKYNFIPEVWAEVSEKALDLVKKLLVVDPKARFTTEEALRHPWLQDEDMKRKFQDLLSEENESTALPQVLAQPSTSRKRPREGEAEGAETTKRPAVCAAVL

In the case of `Cc1cc2nc(-c3ccccc3)nc(N)c2c(=O)[nH]1`, the inhibition worked out at 14% in test [1]; 2% in test [2]; 3% in test [3]; 5% in test [4]; 5% in test [5]; 39% in test [6]. Moreover, the inhibition in test [7] was 10%; in test [8], 11%; in test [9] it was 34%; in test [10], 5%; in test [11] it was 50%; in test [12], 32%. Also, the inhibition was 22% in test [13]; 40% in [14]; 7% in test [15]; 15% in [16]; 45% in test [17]; 7% in test [18]. The inhibition worked out at 23% in test [19], 86% in test [20] and 4% in [21].
Regarding `Cc1cc2c(c(N)nn2C)c(N2CCOCC2)n1`, the inhibition was 1% in test [1]; 12% in test [2]; -5% in [3]; -4% in test [4]; 3% in test [5]; 15% in [6]. In addition, the inhibition in test [7] is 4%; in test [8], -1%; in test [9] it was 17%; in [10] it was 5%; in [11] it was -2%; in test [12] it was 9%. In addition, the inhibition in test [13] was -2%; in test [14] it was 7%; in test [15] it was 2%; in test [16], 4%; in test [17], 10%; in [18] it was -8%. Besides, the inhibition in test [19] worked out at 17%; in test [20], 8%; in [21], 3%.
On to `Nc1n[nH]c2cc(-c3cccs3)[nH]c(=O)c12`, for which the inhibition was determined as 35% in [1]; 5% in test [2]; 44% in test [3]; 5% in test [4]; 21% in test [5]; 63% in test [6]. The inhibition in test [7] was found to be 15%; in test [8], 15%; in test [9], 67%; in test [10], 12%; in [11], 79%; in [12] it was 69%. Moreover, the inhibition is 58% in test [13]; 74% in [14]; 6% in test [15]; 63% in test [16]; 58% in test [17]; 4% in test [18]. In addition, the inhibition in test [19] was determined as 63%; in test [20] it was 89%; in test [21] it was 59%.
`Cc1cc2c(cn1)c(N)nn2C`: the inhibition in test [1] was 1%; in test [2], -2%; in test [3], 10%; in [4], -3%; in test [5] it was -3%; in [6], 2%. Besides, the inhibition in [7] is 6%; in test [8], 2%; in test [9] it was 3%; in test [10] it was 9%; in [11] it was 1%; in test [12], 2%. Further, the inhibition in test [13] is -2%; in [14], 3%; in test [15], 2%; in [16], -2%; in [17] it was 4%; in test [18], 0%. Besides, the values for the inhibition in [19], in test [20] and in test [21] were 1%, 6% and 3%, respectively.
For `Cc1cc2[nH]nc(N)c2c(N2CCOCC2)n1`, the inhibition in [1] worked out at 30%; in test [2] it was 7%; in test [3], 13%; in test [5], 0%; in [6], 24%; in test [7], 15%. Further, the inhibition in test [8] amounted to 7%; in [9] it was 72%; in test [10] it was 5%; in [11], 71%; in [12] it was 43%; in test [13], 1%. Further, the inhibition in test [14] was 45%; in [15], -3%; in test [16], 74%; in [17], 44%; in test [18] it was 17%; in test [19], 51%. Further, the inhibition stood at 73% in test [20] and 23% in [21].
